Bioassay records as filed in PubChem BioAssay.
Hits are enriched below; roughly 1.1% of the tested compounds scored in any of these assays.
eIF2B yeast act: eIF2B (yeast) activity modulation. AID 688. inhibition, % at 25 µM (by protocol). hit rate 0.91% among 27,000. S. cerevisiae eIF2B-epsilon R284H, GCN4-lacZ luminescence;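 active = mutant luminescence inhibited past about 50% while wild type luminescence and mutant growth stay under set limits, limit read from the data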
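Assay system: yeast eIF2B-epsilon R284H mutant carrying GCN4–beta-galactosidase fusion / Buffer or medium: YPD / Incubation: 16 h growth with compound at 30 °C, 90 min Beta-Glo step / Detection: Beta-Glo luminescence after Z-buffer lysis, growth by 595 nm absorbance / Read-out: % inhibition of reporter signal and growth versus controls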
Yeast tox: Inhibitors of S. cerevisiae growth, toxicity; S. cerevisiae wild-type growth, A595 turbidity, 16 h; growth inhibition, % at 25 µM (by protocol); hit rate 0.3% among 30,000;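 active = mutant and wild-type yeast strains alike exhibit over 30% growth inhibition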;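 note: 0% = untreated cell controls and 100% = YPD media blanks without cells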
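system = S. cerevisiae wild-type or eIF2Bepsilon-R284H mutant strain | buffer or medium = YPD medium | dosing = one dose, 25 µM compound, 0.2% DMSO | schedule = 16 h at 30 °C | measured by = A595 turbidity | evaluation = growth inhibition (%) versus cell controls and blanks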
* = called active by the depositor; . = no result shown.

SMILES	eIF2B yeast act	Yeast tox
CN1CCN(c2nc(-c3ccccc3)cc(C(F)(F)F)n2)CC1	29.9	-11.7
COc1ccc(C2C=C(c3ccc(Cl)cc3)Nc3nc(NC(C)=O)nn32)cc1 (stereo unspecified)	1.5	19.4
CCOC(=O)c1nn(-c2cccc(Cl)c2)c2nc(CC(C)C)c(C#N)c(=O)n12	50.2*	0.9
CCOC(=O)N1CCN(C(=O)COc2cc(=O)n(CC)c3ccccc23)CC1	67.8*	4.6
CC1CCN(C(c2cccs2)c2nnnn2Cc2ccccc2)CC1 (stereo unspecified)	14.4	-3.5
O=C(c1ccc2c(c1)OCO2)N(c1ccc(F)cc1)C1C=CS(=O)(=O)C1 (stereo unspecified)	56.5*	-3.6
